{
  "source": "ChEMBL document CHEMBL1153925",
  "about": "“Synthesis, characterization and biological activity of ring-substituted 6-benzylamino-9-tetrahydropyran-2-yl and 9-tetrahydrofuran-2-ylpurine derivatives” (Bioorg Med Chem, 2009)",
  "key": {"[1]": {"assay": "Stability assessed as free base release at pH 4 after 24 hr by HPLC-PDA method", "assay_type": "physicochemical", "details": "pH 4, 24 h", "in_short": "(§1)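 10^-2 M methanol solution diluted to 10^-4 M in McIlvaine buffer at pH 3, 4, 5, 6 or 7, then incubated at 25 °C. Direct injection onto reversed-phase C18 after 1 h and again after 24 h. Methanol/15 mM formic acid (pH 4, ammonium) gradient at 0.3 mL/min, PDA at 270 nm. Parent and released free base (m-topolin) reported as peak area %.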"}, "[2]": {"assay": "Stability assessed as free base release at pH 4 after 1 hr by HPLC-PDA method", "assay_type": "physicochemical", "details": "pH 4, 1 h", "in_short": "as §1"}, "[3]": {"tested_on": "Triticum aestivum", "assay": "Cytokinin activity in wheat leaf assessed as stimulation of retention of chlorophyll in excised leaves at 0.1 mM relative to 6-benzylaminopurine", "assay_type": "functional"}, "[4]": {"assay": "Stability assessed as compound peak area at pH 3 after 1 hr by HPLC-PDA method", "assay_type": "physicochemical", "details": "read-out: Stability", "in_short": "as §1"}, "[5]": {"assay": "Stability assessed as free base release at pH 5 after 24 hr by HPLC-PDA method", "assay_type": "physicochemical", "details": "pH 5, 24 h", "in_short": "as §1"}, "[6]": {"assay": "Stability assessed as compound peak area at pH 4 after 1 hr by HPLC-PDA method", "assay_type": "physicochemical", "details": "read-out: Stability", "in_short": "as §1"}, "[7]": {"assay": "Stability assessed as compound peak area at pH 5 after 24 hrs by HPLC-PDA method", "assay_type": "physicochemical", "details": "read-out: Stability", "in_short": "as §1"}, "[8]": {"assay": "Stability assessed as free base release at pH 3 after 1 hr by HPLC-PDA method", "assay_type": "physicochemical", "details": "pH 3, 1 h", "in_short": "as §1"}, "[9]": {"tested_on": "Amaranthus", "assay": "Cytokinin activity in cotyledons assessed as dark induction of betacyanin synthesis at 100 uM relative to 6-benzylaminopurine", "assay_type": "functional"}, "[10]": {"assay": "Stability assessed as compound peak area at pH 7 after 1 hr by HPLC-PDA method", "assay_type": "physicochemical", "details": "read-out: Stability", "in_short": "as §1"}, "[11]": {"tested_on": "BJ", "assay": "Cytotoxicity against human BJ cells after 72 hrs by MTT assay", "assay_type": "ADME, cell-based"}, "[12]": {"assay": "Stability assessed as free base release at pH 7 after 1 hr by HPLC-PDA method", "assay_type": "physicochemical", "details": "pH 7, 1 h", "in_short": "as §1"}, "[13]": {"assay": "Stability assessed as free base release at pH 3 after 24 hr by HPLC-PDA method", "assay_type": "physicochemical", "details": "pH 3, 24 h", "in_short": "as §1"}, "[14]": {"assay": "Stability assessed as compound peak area at pH 7 after 24 hrs by HPLC-PDA method", "assay_type": "physicochemical", "details": "read-out: Stability", "in_short": "as §1"}, "[15]": {"tested_on": "MCF7", "assay": "Cytotoxicity against human MCF7 cells after 72 hrs by Calcein AM assay", "assay_type": "ADME, cell-based", "details": "MCF7, 72 h"}, "[16]": {"tested_on": "K562", "assay": "Cytotoxicity against human K562 cells after 72 hrs by Calcein AM assay", "assay_type": "ADME, cell-based", "details": "K562, 72 h"}, "[17]": {"assay": "Stability assessed as compound peak area at pH 4 after 24 hrs by HPLC-PDA method", "assay_type": "physicochemical", "details": "read-out: Stability", "in_short": "as §1"}, "[18]": {"assay": "Stability assessed as free base release at pH 6 after 1 hr by HPLC-PDA method", "assay_type": "physicochemical", "details": "pH 6, 1 h", "in_short": "as §1"}, "[19]": {"assay": "Stability assessed as free base release at pH 7 after 24 hr by HPLC-PDA method", "assay_type": "physicochemical", "details": "pH 7, 24 h", "in_short": "as §1"}, "[20]": {"assay": "Stability assessed as compound peak area at pH 5 after 1 hr by HPLC-PDA method", "assay_type": "physicochemical", "details": "read-out: Stability", "in_short": "as §1"}, "[21]": {"assay": "Stability assessed as compound peak area at pH 6 after 1 hr by HPLC-PDA method", "assay_type": "physicochemical", "details": "read-out: Stability", "in_short": "as §1"}, "[22]": {"assay": "Stability assessed as compound peak area at pH 3 after 24 hrs by HPLC-PDA method", "assay_type": "physicochemical", "details": "read-out: Stability", "in_short": "as §1"}, "[23]": {"assay": "Stability assessed as compound peak area at pH 6 after 24 hrs by HPLC-PDA method", "assay_type": "physicochemical", "details": "read-out: Stability", "in_short": "as §1"}, "[24]": {"tested_on": "Nicotiana tabacum", "assay": "Cytokinin activity in tobacco callus assessed as stimulation of callus growth at 1 uM relative to 6-benzylaminopurine", "assay_type": "functional"}, "[25]": {"assay": "Stability assessed as free base release at pH 5 after 1 hr by HPLC-PDA method", "assay_type": "physicochemical", "details": "pH 5, 1 h", "in_short": "as §1"}, "[26]": {"assay": "Stability assessed as free base release at pH 6 after 24 hr by HPLC-PDA method", "assay_type": "physicochemical", "details": "pH 6, 24 h", "in_short": "as §1"}},
  "data": [
    {"smiles": "Oc1cccc(CNc2ncnc3c2ncn3C2CCCCO2)c1", "note": "(stereo unspecified)", "values": [
      {"measurement": "Activity", "setting": "[1]", "result": 6.1, "unit": "%"},
      {"measurement": "Activity", "setting": "[2]", "result": 0.5, "unit": "%"},
      {"measurement": "Activity", "setting": "[3]", "result": 140, "unit": "%"},
      {"measurement": "remaining at 1 h", "setting": "[4]", "result": 98.8, "unit": "%"},
      {"measurement": "Activity", "setting": "[5]", "result": 0.8, "unit": "%"},
      {"measurement": "remaining at 1 h", "setting": "[6]", "result": 99.5, "unit": "%"},
      {"measurement": "remaining at 24 h", "setting": "[7]", "result": 99.2, "unit": "%"},
      {"measurement": "Activity", "setting": "[8]", "result": 1.2, "unit": "%"},
      {"measurement": "Activity", "setting": "[9]", "result": 100, "unit": "%"},
      {"measurement": "remaining at 1 h", "setting": "[10]", "result": 99.9, "unit": "%"},
      {"measurement": "IC50", "setting": "[11]", "result": "> 100", "unit": "µM"},
      {"measurement": "Activity", "setting": "[12]", "result": 0.1, "unit": "%"},
      {"measurement": "Activity", "setting": "[13]", "result": 60.4, "unit": "%"},
      {"measurement": "remaining at 24 h", "setting": "[14]", "result": 99.8, "unit": "%"},
      {"measurement": "IC50", "setting": "[15]", "result": "> 100", "unit": "µM"},
      {"measurement": "IC50", "setting": "[16]", "result": 81, "unit": "µM"},
      {"measurement": "remaining at 24 h", "setting": "[17]", "result": 93.9, "unit": "%"},
      {"measurement": "Activity", "setting": "[18]", "result": 0.2, "unit": "%"},
      {"measurement": "Activity", "setting": "[19]", "result": 0.2, "unit": "%"},
      {"measurement": "remaining at 1 h", "setting": "[20]", "result": 99.5, "unit": "%"},
      {"measurement": "remaining at 1 h", "setting": "[21]", "result": 99.8, "unit": "%"},
      {"measurement": "remaining at 24 h", "setting": "[22]", "result": 39.6, "unit": "%"},
      {"measurement": "remaining at 24 h", "setting": "[23]", "result": 99.3, "unit": "%"},
      {"measurement": "Activity", "setting": "[24]", "result": 95, "unit": "%"},
      {"measurement": "Activity", "setting": "[25]", "result": 0.5, "unit": "%"},
      {"measurement": "Activity", "setting": "[26]", "result": 0.7, "unit": "%"}
    ]}
  ]
}
